Data on 35 compounds can be found in ChEMBL document CHEMBL1127825, “Synthesis and in vitro evaluation of 9-anilino-3,6-diaminoacridines active against a multidrug-resistant strain of the malaria parasite Plasmodium falciparum” (J Med Chem, 1994).

A short description of data set [1]: In vitro therapeutic index value is the ratio between IC50 values of [J] and [P]. The class given is cell-based. Particulars: human, Jurkat cells; read-out: TI.
Another data set deals with Jurkat. Description: Concentration required to reduce growth of human jurkat leukemia cells to 50% of control cultures, determined using a 72 hr continuous exposure. The format is functional, cell-based. An outline of the steps:
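Human Jurkat leukemia cells given continuous drug exposure for 72 h, then counted on a hemocytometer. IC50 is the concentration that cuts cell growth to 50% of untreated controls. Values are means of at least two independent determinations, with variation typically ±15%.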

The next data set concerns Plasmodium falciparum. Description: Inhibitory concentration IC50 against Plasmodium falciparum K1 by [3H]hypoxanthine uptake over 24 hr. The class given is functional, organism-based. Put shortly: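 K1 strain of P. falciparum (chloroquine- and pyrimethamine-resistant) in infected erythrocyte suspensions at 0.5% initial parasitemia, exposed to drug for 24 h at 37 °C. Read-out is [3H]hypoxanthine incorporation into parasites. IC50 is the concentration giving 50% inhibition relative to untreated controls.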

Data set [2] concerns the target DNA topoisomerase II (Homo sapiens) (UniProt P11388+Q02880). The data set can be described thus: Minimum inhibitory concentration required to completely inhibit topoisomerase II activity from jurkat human leukemia cells was determined using P4 DNA unknotting assay. An outline of the steps: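 Enzyme is a partially purified topoisomerase II extract from midlog Jurkat cells, made by sonication in Tris pH 8/KCl/MgCl2/EGTA buffer with protease inhibitors, then PEG/KCl precipitation. Extract is diluted to a set P4 DNA unknotting activity. Proteinase K method scores unknotting and linearization of phage P4 DNA on 0.7% agarose gels stained with ethidium bromide. MIC is the concentration giving complete inhibition.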

Data set [3] deals with T1, DNA topoisomerase 2 (Plasmodium falciparum K1) (UniProt P41001).
T1 sequence (whole entry): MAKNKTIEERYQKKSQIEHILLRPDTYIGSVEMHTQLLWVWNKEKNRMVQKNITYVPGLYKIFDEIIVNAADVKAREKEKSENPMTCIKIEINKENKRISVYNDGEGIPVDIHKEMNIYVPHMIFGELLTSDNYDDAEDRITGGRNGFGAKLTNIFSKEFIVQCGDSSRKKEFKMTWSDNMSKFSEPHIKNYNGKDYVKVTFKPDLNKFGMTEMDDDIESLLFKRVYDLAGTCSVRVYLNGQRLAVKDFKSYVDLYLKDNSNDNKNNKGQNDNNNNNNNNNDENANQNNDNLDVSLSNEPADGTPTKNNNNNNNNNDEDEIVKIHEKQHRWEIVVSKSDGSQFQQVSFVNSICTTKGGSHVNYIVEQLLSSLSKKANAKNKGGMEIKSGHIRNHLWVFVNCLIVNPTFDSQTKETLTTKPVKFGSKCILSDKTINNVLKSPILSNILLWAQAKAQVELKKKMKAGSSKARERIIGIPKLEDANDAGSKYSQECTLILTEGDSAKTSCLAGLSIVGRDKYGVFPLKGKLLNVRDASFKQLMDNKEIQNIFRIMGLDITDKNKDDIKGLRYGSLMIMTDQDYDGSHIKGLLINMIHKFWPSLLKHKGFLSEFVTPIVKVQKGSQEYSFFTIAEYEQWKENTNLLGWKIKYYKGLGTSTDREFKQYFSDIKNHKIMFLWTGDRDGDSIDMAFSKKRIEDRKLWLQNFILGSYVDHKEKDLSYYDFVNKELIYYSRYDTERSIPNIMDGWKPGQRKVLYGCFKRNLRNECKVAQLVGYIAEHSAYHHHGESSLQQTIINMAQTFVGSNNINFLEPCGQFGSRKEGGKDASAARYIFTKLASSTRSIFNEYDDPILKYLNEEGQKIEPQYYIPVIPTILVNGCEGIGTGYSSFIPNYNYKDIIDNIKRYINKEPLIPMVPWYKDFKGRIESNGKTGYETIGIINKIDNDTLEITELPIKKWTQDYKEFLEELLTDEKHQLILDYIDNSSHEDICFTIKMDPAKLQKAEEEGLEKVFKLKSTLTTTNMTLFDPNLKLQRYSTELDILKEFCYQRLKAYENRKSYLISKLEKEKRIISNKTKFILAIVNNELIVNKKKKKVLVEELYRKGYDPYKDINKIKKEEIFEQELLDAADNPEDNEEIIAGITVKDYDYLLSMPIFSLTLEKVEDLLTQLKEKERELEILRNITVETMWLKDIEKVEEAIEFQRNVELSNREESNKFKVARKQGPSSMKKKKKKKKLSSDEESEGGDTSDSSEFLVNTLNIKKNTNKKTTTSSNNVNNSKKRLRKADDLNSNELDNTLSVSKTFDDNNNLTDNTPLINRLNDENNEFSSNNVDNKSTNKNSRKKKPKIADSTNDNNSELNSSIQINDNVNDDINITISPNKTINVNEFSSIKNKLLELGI
The data set can be described thus: Minimum inhibitory concentration required to completely inhibit topoisomerase II activity from Plasmodium falciparum was determined using P4 DNA […] assay.

Values after ≈ are worked out from the molar mass of the structure shown.

With `CCCCCNCc1ccc(Nc2c3ccc(N)cc3nc3cc(N)ccc23)cc1`, the selectivity ratio in data set [1] worked out at 27. Besides, the 50% inhibitory concentration (IC50) – broadly, the concentration that gives 50% inhibition – in the data set with Jurkat came out at 16 µM; in the data set on Plasmodium falciparum, 0.6 µM.

As for `CNS(=O)(=O)c1ccc(Nc2c3ccc(N)cc3nc3cc(N)ccc23)cc1`, in data set [1], the selectivity ratio turned out to be 143. Moreover, the MIC in data set [2] amounted to 20 µM (≈ 7.87 µg/mL); in data set [3] it was 25 µM (≈ 9.84 µg/mL). Also, the results for the IC50 in the data set with Jurkat and in the data set on Plasmodium falciparum were 2 µM and 0.014 µM, respectively.

Regarding `COc1cc(NS(C)(=O)=O)ccc1Nc1c2ccccc2nc2ccccc12` [AMSACRINE], in data set [1], the selectivity ratio was less than 1.5. The figures for the IC50 in the data set on Jurkat and with Plasmodium falciparum were less than 1 µM and 0.6 µM, respectively.

For the compound `NC(=O)c1ccc(Nc2c3ccc(N)cc3nc3cc(N)ccc23)cc1`, the selectivity ratio in data set [1] is greater than 285. For the same compound, the MIC in data set [2] was 20 µM (≈ 6.87 µg/mL); in data set [3] it was 6 µM (≈ 2.06 µg/mL). Moreover, the half-maximal inhibitory concentration (IC50) in the data set with Jurkat is greater than 20 µM; with Plasmodium falciparum, 0.07 µM.

`COc1ccc2c(Nc3ccc(S(N)(=O)=O)cc3)c3ccc(OC)cc3nc2c1`: the selectivity ratio in data set [1] is less than 3.2. Also, the MIC in data set [2] and in data set [3] was greater than 100 µM throughout. In addition, the IC50 in the data set on Jurkat was 3.1 µM; with Plasmodium falciparum, greater than 10 µM.

As for `CN(C)S(=O)(=O)c1ccc(Nc2c3ccc(N)cc3nc3cc(N)ccc23)cc1`, the selectivity ratio in data set [1] stood at 31. For the same compound, the concentration for half-maximal inhibition (IC50) worked out at 5 µM in the data set on Jurkat and 0.16 µM in the data set on Plasmodium falciparum.

For the compound `Nc1ccc2c(Nc3ccc(S(=O)(=O)N4CCCCC4)cc3)c3ccc(N)cc3nc2c1`, the selectivity ratio in data set [1] was 10. The IC50 in the data set on Jurkat was found to be 14 µM; with Plasmodium falciparum, 1.4 µM.

On to `COc1cc(Nc2c3ccc(N)cc3nc3cc(N)ccc23)ccc1NS(C)(=O)=O`, for which the selectivity ratio in data set [1] was found to be 17. The IC50 with Jurkat was 8.5 µM; in the data set on Plasmodium falciparum, 0.5 µM.

For the compound `COc1cc(NS(C)(=O)=O)ccc1Nc1c2ccccc2nc2cc(N)ccc12`, the selectivity ratio in data set [1] is less than 5. For the same compound, the IC50 was less than 1 µM in the data set on Jurkat and 0.2 µM in the data set on Plasmodium falciparum.

With `CN(C)c1ccc(Nc2c3ccccc3nc3cc(N)ccc23)cc1`, the selectivity ratio in data set [1] was less than 3.5. In addition, the results for the IC50 in the data set on Jurkat and in the data set with Plasmodium falciparum were less than 1 µM and 0.29 µM, respectively.

With `NS(=O)(=O)c1ccc(Nc2c3ccc(Cl)cc3nc3cc(Cl)ccc23)cc1`, the MIC is greater than 100 µM in data set [2] and 100 µM (≈ 41.8 µg/mL) in data set [3]. The IC50 was greater than 20 µM with Jurkat and greater than 10 µM with Plasmodium falciparum.

Regarding `Nc1ccc2c(Nc3ccccc3)c3ccc(N)cc3nc2c1`, the selectivity ratio in data set [1] was found to be 50. For the same compound, the half-maximal inhibitory concentration (IC50) with Jurkat worked out at 15 µM; with Plasmodium falciparum it was 0.3 µM.

Consider `CN(C)Cc1ccc(Nc2c3ccccc3nc3ccccc23)cc1`, for which the selectivity ratio in data set [1] came to 50. Besides, the IC50 amounted to 7.5 µM in the data set on Jurkat and 0.15 µM with Plasmodium falciparum.

`CN(C)Cc1ccc(Nc2c3ccc(Cl)cc3nc3cc(Cl)ccc23)cc1`: the selectivity ratio in data set [1] turned out to be 20. The figures for the IC50 in the data set on Jurkat and in the data set on Plasmodium falciparum were 5 µM and 0.25 µM, respectively.

Take `CS(=O)(=O)Nc1ccc(Nc2c3ccc(N)cc3nc3cc(N)ccc23)cc1`: in data set [1], the selectivity ratio turned out to be 33. For the same compound, the MIC in data set [2] was found to be 10 µM (≈ 3.93 µg/mL); in data set [3] it was 6 µM (≈ 2.36 µg/mL). Moreover, the IC50 in the data set with Jurkat was determined as 1 µM; in the data set on Plasmodium falciparum, 0.03 µM.

Take `Nc1ccc2c(=Nc3ccc(S(N)(=O)=O)cc3)c3ccc(N)cc3[nH]c2c1`: the selectivity ratio in data set [1] came out at 1000. Moreover, the MIC was 20 µM (≈ 7.59 µg/mL) in data set [2] and 6 µM (≈ 2.28 µg/mL) in data set [3]. The IC50 with Jurkat was found to be 20 µM; in the data set with Plasmodium falciparum it was 0.02 µM.

For `CN(C)c1ccc2c(Nc3ccccc3)c3ccc(N(C)C)cc3nc2c1`, the selectivity ratio in data set [1] worked out at 0.6. The IC50 stood at 1.4 µM in the data set with Jurkat and 2.4 µM in the data set with Plasmodium falciparum.

As to `Nc1ccc(Nc2c3ccccc3nc3cc(N)ccc23)cc1`, the selectivity ratio in data set [1] came to 7.5. For the same compound, the IC50 in the data set on Jurkat was 0.75 µM; in the data set with Plasmodium falciparum it was 0.1 µM.

For `Nc1ccc(Nc2c3ccccc3nc3ccccc23)cc1`, the selectivity ratio in data set [1] is 0.5. Also, the concentration for half-maximal inhibition (IC50) with Jurkat was determined as 0.75 µM; in the data set with Plasmodium falciparum, 1.5 µM.

With `CN(C)c1ccc(Nc2c3ccccc3nc3ccccc23)cc1`, the selectivity ratio in data set [1] was less than 2. In addition, the IC50 in the data set on Jurkat was less than 1 µM; in the data set with Plasmodium falciparum, 0.47 µM.

As to `CNc1ccc(Nc2c3ccc(N)cc3nc3cc(N)ccc23)cc1`, the selectivity ratio in data set [1] was determined as 72. The figures for the IC50 with Jurkat and in the data set on Plasmodium falciparum were 11.5 µM and 0.16 µM, respectively.

For `CNc1ccc(Nc2c3ccccc3nc3ccccc23)cc1`, the selectivity ratio in data set [1] stood at 3.8. Further, the IC50 in the data set on Jurkat was 1.5 µM; in the data set with Plasmodium falciparum, 0.4 µM.

With `CNC(=O)c1ccc(Nc2c3ccc(N)cc3nc3cc(N)ccc23)cc1`, the selectivity ratio in data set [1] is greater than 500. Also, the half-inhibitory concentration (IC50) in the data set on Jurkat was greater than 20 µM; in the data set on Plasmodium falciparum, 0.04 µM.

On to `CN(C)Cc1ccc(Nc2c3ccccc3nc3cc(N)ccc23)cc1`, for which the selectivity ratio in data set [1] came to 10. For the same compound, the IC50 was determined as 2.5 µM with Jurkat and 0.25 µM in the data set on Plasmodium falciparum.

On to `CS(=O)(=O)Nc1ccc(Nc2c3ccccc3nc3ccccc23)cc1`, for which, in data set [1], the selectivity ratio is less than 0.3. Besides, the IC50 in the data set with Jurkat is less than 1 µM; in the data set on Plasmodium falciparum, 3 µM.

Consider `COc1cc(N=c2c3ccccc3[nH]c3cc(N)ccc23)ccc1NS(C)(=O)=O`, for which the selectivity ratio in data set [1] was less than 0.4. Moreover, the IC50 in the data set on Jurkat was less than 1 µM; in the data set on Plasmodium falciparum, 2.7 µM.

`CS(=O)(=O)Nc1ccc(Nc2c3ccccc3nc3cc(N)ccc23)cc1`: the selectivity ratio in data set [1] was determined as 0.7. For the same compound, the figures for the IC50 in the data set on Jurkat and in the data set on Plasmodium falciparum were 2 µM and 3 µM, respectively.

As for `COc1cc(Nc2c3ccccc3nc3ccccc23)ccc1NS(C)(=O)=O` [o-Amsacrine], in data set [1], the selectivity ratio worked out at 0.4. Moreover, the IC50 came out at 10 µM with Jurkat and 26 µM in the data set with Plasmodium falciparum.

With `COc1cc(NS(C)(=O)=O)ccc1Nc1c2ccc(N(C)C)cc2nc2cc(N(C)C)ccc12`, in data set [1], the selectivity ratio is less than 2.5. Also, the IC50 in the data set with Jurkat was less than 1 µM; in the data set on Plasmodium falciparum, 0.4 µM.

As for `Nc1ccc2c(Nc3ccc(CN4CCCCC4)cc3)c3ccc(N)cc3nc2c1`, the selectivity ratio in data set [1] was greater than 100. Also, the figures for the IC50 with Jurkat and in the data set with Plasmodium falciparum were greater than 20 µM and 0.2 µM, respectively.

Regarding `COc1cc(NS(C)(=O)=O)ccc1Nc1c2ccc(N)cc2nc2cc(N)ccc12`, the selectivity ratio in data set [1] was found to be 8. Further, the half-maximal inhibitory concentration (IC50) with Jurkat came out at 0.8 µM; with Plasmodium falciparum it was 0.1 µM.

Regarding `[N-]=[N+]=Nc1ccc2c(Nc3ccc(S(N)(=O)=O)cc3)c3ccc(N=[N+]=[N-])cc3nc2c1`, in data set [1], the selectivity ratio came to 83. Further, the IC50 worked out at 2.5 µM in the data set with Jurkat and 0.03 µM with Plasmodium falciparum.

As for `CN(C)C(=O)c1ccc(Nc2c3ccc(N)cc3nc3cc(N)ccc23)cc1`, the selectivity ratio in data set [1] is greater than 33. The IC50 is greater than 20 µM with Jurkat and 0.6 µM in the data set with Plasmodium falciparum.

Consider `Cc1ccc(Nc2c3ccc(N)cc3nc3cc(N)ccc23)cc1`, for which the selectivity ratio in data set [1] turned out to be 20. Also, the IC50 came to 3 µM in the data set on Jurkat and 0.15 µM with Plasmodium falciparum.

In the case of `CNc1ccc(Nc2c3ccccc3nc3cc(N)ccc23)cc1`, the selectivity ratio in data set [1] worked out at 1.6. For the same compound, the IC50 in the data set on Jurkat was determined as 0.5 µM; with Plasmodium falciparum, 0.32 µM.
